Sampled rows, rich in hits. Any-hit rate of the full collection: about 3.5%.
ABCG2 inh – ABCG2 efflux pump inhibitors, primary screen, multiplex with ABCB1, IgMXP3 cells, flow cytometry. JC-1 efflux. AID 1325, 2008. 190,000 compounds, 0.1% hits. inhibition, % at 6.6 µM. Broad substrate specificity ATP-binding cassette transporter ABCG2 (Homo sapiens), Q9UNQ0;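 active means inhibition above 80%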
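System: two drug-resistant human cell lines, ABCG2 and ABCB1; controls: nicardipine high and DMSO low controls; times: 10 min exposure at 25 °C with rotation, no wash; detection: flow cytometry of retained JC-1 fluorescence; read-out basis: percent efflux inhibition, scaled nicardipine 100% to DMSO 0%; doses: one concentration, 6.6 µM final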
MEKK3 PB1 HTS – modulators of MEKK3-MEK5 PB1 binding, primary screen, biochemical, wildtype MEKK3, multiplex bead flow cytometry, Alexa488-MEK5 | Mitogen-activated protein kinase kinase kinase 3 (Homo sapiens), Q99759 | bead-based flow cytometry, Alexa488-MEK5 binding to MEKK3; actives lie on both sides; 0 = blocked by unlabeled MEK5, 100 = vehicle | binding response (% of control), % at 10 µM | 290,000 compounds, 1.4% hits | AID 1529, 2009;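 active means binding response more than 3 SD above or below the average of its plate-row segment, actives on both sides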;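 further: Alexa488 bead fluorescence after subtracting the streptavidin-only scavenger bead signal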
WT yeast gro inh – growth inhibition of WT strain, primary screen, mitochondrial fusion inhibitor project, WT and mutant strains, chemical genetic; mitochondrial fusion phenotypic screen; inhibition, % at 10 µM; 190,000 compounds, 2.1% hits; AID 1362, 2008; in the data active means inhibition above about 58%; tested in S. cerevisiae
ABCB1 block – ABCB1 efflux pump inhibitors, primary screen, cell-based, multiplex, flow cytometry, ABCG2 counter-screen | 190,000 compounds, 0.067% hits | CCRF-Adr cells, JC-1 efflux | inhibition, % at 6.6 µM | ATP-dependent translocase ABCB1 (Homo sapiens), P08183 | AID 1326, 2008; in the data active means inhibition above about 40%;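 further: higher value means more JC-1 retained so stronger ABCB1 efflux block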
Target sequence (P08183 whole entry, looked up): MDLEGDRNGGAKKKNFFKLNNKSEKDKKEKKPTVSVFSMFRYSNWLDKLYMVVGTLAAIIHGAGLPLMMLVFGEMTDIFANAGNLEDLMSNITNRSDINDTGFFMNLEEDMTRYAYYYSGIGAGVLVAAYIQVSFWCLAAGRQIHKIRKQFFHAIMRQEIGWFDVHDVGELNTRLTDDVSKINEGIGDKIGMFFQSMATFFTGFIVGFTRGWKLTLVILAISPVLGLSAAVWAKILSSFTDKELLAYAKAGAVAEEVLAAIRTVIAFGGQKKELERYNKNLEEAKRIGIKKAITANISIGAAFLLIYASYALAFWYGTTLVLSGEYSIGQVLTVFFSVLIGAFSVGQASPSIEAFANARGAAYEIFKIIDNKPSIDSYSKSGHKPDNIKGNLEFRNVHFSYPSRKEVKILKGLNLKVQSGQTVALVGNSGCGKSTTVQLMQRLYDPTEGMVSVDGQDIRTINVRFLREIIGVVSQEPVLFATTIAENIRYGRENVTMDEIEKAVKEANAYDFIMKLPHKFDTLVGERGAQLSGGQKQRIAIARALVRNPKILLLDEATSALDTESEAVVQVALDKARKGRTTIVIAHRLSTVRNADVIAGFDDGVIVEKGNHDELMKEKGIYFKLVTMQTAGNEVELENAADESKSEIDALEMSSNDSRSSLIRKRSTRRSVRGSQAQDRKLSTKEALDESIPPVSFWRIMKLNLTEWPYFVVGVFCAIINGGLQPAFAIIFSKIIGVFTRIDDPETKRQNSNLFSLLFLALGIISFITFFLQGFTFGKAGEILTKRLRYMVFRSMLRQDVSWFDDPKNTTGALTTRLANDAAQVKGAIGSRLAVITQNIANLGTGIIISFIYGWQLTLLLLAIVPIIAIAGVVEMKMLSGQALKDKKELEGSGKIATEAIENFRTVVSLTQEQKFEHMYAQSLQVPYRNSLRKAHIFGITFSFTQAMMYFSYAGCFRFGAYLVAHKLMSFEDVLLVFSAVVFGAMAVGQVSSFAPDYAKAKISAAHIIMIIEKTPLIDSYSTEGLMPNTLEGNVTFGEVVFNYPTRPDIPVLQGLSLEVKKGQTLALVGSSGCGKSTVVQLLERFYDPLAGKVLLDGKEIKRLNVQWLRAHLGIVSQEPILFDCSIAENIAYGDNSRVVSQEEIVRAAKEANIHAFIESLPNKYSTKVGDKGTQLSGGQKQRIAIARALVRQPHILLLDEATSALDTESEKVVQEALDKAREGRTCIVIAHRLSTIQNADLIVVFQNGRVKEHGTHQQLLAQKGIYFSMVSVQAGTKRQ
MEKK2mut PB1 HTS – MEK5 binding signal on mutant MEKK2 PB1, primary screen, biochemical, multiplex bead flow cytometry, Alexa488-MEK5. Alexa488-MEK5 binding to MEKK2 mutant. percent response, % at 10 µM. 290,000 compounds, 0.35% hits; in the data active means percent response above about 24%, passing the limit was not always enough
MEKK2wt PB1 HTS – modulators of MEK5 binding to wildtype MEKK2, primary screen, biochemical, multiplex bead flow cytometry, Alexa488-MEK5 | Mitogen-activated protein kinase kinase kinase 2 (Homo sapiens), Q9Y2U5 | 290,000 compounds, 1.1% hits | Alexa488-MEK5 binding to MEKK2 WT; actives lie on both sides | binding response (% of control), % at 10 µM; in the data active means binding response below about 67% or above about 130%
Large screens that a line does not name were inactive; ! = not active in a repeat; [ ] = remark or other dose.

CC(c1cccs1)N(Cc1ccco1)C(=O)Nc1ccc(Cl)c(Cl)c1 (configuration not stated)	WT yeast gro inh 64.3
CCc1nnc(NC(=O)C2CC(=O)N(Cc3ccccc3)C2)s1 (configuration not stated)	none
CN1CCN(c2nc(-c3cccnc3)nc3ccccc23)CC1	WT yeast gro inh 94
CCC(=O)N1CCN(c2ccc(NC(=O)c3ccc(-c4ccccc4)cc3)cc2)CC1	none (no result: MEKK3 PB1 HTS, MEKK2mut PB1 HTS, MEKK2wt PB1 HTS)
Cc1cc[n+](CC(=O)c2ccc(NC(=O)c3ccccc3)cc2)c2ccccc12	WT yeast gro inh 61
COc1ccc(CCNC(=O)C(NS(=O)(=O)c2cccc3nsnc23)C(C)C)cc1OC (configuration not stated)	none (no result: ABCG2 inh, WT yeast gro inh, ABCB1 block)
Cc1ccc(SCC(=O)NC(=O)Nc2ccc3c(c2)OCCO3)c(C)c1	none
Cc1[nH]n(-c2ccc([N+](=O)[O-])cc2)c(=O)c1C=NCCN1CCN(C(=O)C(C)C)CC1	WT yeast gro inh 63
COc1cc(C(=O)NCCC(c2ccccc2)c2ccccc2)cc(OC)c1OC	none (no result: ABCG2 inh, WT yeast gro inh, ABCB1 block)
CCCCCCc1cc2cc(C(N)=O)c(=N)oc2cc1O	WT yeast gro inh 82
CCOC(=O)C1=C(C)C(c2cccc(Oc3ccccc3)c2)NC(=S)N1 (configuration not stated)	WT yeast gro inh 66.0
COc1ccc(F)cc1S(=O)(=O)Nc1ccncc1	none (no result: ABCG2 inh, WT yeast gro inh, ABCB1 block)
Cc1ccc(-n2c(C)cc(/C=N/NC(=O)CN(c3ccc(C)cc3C)S(C)(=O)=O)c2C)cc1	none
CC1CCCC(C)N1C(=O)CSc1nnc(C2CCCCC2)o1 (configuration not stated)	none
CCc1nnc(NC(=O)Cc2ccc(OCc3c(C)noc3C)cc2)s1	none
O=C(NCc1ccc(Cl)s1)C1CCC(=O)N(CCc2cccc(F)c2)C1 (configuration not stated)	none (no result: ABCG2 inh, WT yeast gro inh, ABCB1 block)
Cn1c(CN2CCCCC2)nc2cc(NC(=O)c3ccc(Cl)cc3)ccc21	WT yeast gro inh 70
C(=C\c1ccccc1)/CSc1nnc(-c2ccncc2)n1Cc1ccco1	none
c1ccc(-c2ccc(C(c3ccccc3)n3ccnc3)cc2)cc1 (configuration not stated)	WT yeast gro inh 73!
COc1ccc(C(=O)Oc2c(C)occc2=O)cc1OC	none
CCN(Cc1ccncc1)Cc1nc(CC2CC2)no1	none
CC1=C(OC(=O)c2ccccc2)C(C)(C)C(c2ccc(Br)cc2)OC1=O (configuration not stated)	WT yeast gro inh 66
Cc1ccc(CSc2ncnc3c2cnn3Cc2ccccc2)cc1	WT yeast gro inh 76
COc1ccc(N2CCN(S(=O)(=O)c3ccc4c(c3)NC(=O)C(C)S4)CC2)cc1 (configuration not stated)	none (no result: ABCG2 inh, WT yeast gro inh, ABCB1 block)
CCOC(=O)C1=C(Nc2ccccc2)CC(C)(O)C(C(=O)OCC)C1c1ccc(Cl)cc1 (configuration not stated)	WT yeast gro inh 71
Clc1nc(-c2cccnc2)nc2scc(-c3ccccc3)c12	WT yeast gro inh 77.0
O=C1C(=O)c2ccc(-c3ccccc3)cc2-c2ccccc21	none
CCCCCCCCn1cnc2c(N)c(C)c(C)cc21	WT yeast gro inh 59.4
CC(=O)OCC(=O)N1N=C(c2ccc3ccccc3c2)CC1c1ccccc1 (configuration not stated)	WT yeast gro inh 68.2
O=C(CSc1nnc(-c2cnccn2)n1Cc1ccco1)c1ccccc1	WT yeast gro inh 99
CC(C)(C)c1cc(CCC(=O)Nc2ccncc2)cc(C(C)(C)C)c1O	none (no result: ABCG2 inh, WT yeast gro inh, ABCB1 block)
Cc1ccc(CSc2ncnc3c2cnn3Cc2ccccc2)cc1C	none
O=C(/C=C/c1ccc(N2CCCCC2)c([N+](=O)[O-])c1)c1ccc(O)cc1	WT yeast gro inh 91.0
COc1ccc(S(=O)(=O)CCC(=O)Nc2cccc(OC)c2)cc1	none
N=c1n(Cc2ccccc2)c2ccccc2n1CC(O)COc1ccccc1 (configuration not stated)	none
COc1ccc(S(=O)(=O)NCC2CCC(C(=O)NCCCN3CCCC3=O)CC2)cc1 (configuration not stated)	none (no result: ABCG2 inh, WT yeast gro inh, ABCB1 block)
COc1ccc(-n2c(COc3cccc(C)c3)n[nH]c2=S)cc1	none (no result: ABCG2 inh, WT yeast gro inh, ABCB1 block)
CC(=O)Nc1sc2c(c1C(c1ccc(Cl)cc1)N1CCOCC1)CCCC2 (configuration not stated)	WT yeast gro inh 81
Cc1ccc(NC(=O)c2cccs2)cc1S(=O)(=O)Nc1cccc(Cl)c1	WT yeast gro inh 70.3
Cc1nn2c(NC(C)C)c3c(nc2c1-c1ccccc1)CCC3	none (no result: ABCG2 inh, WT yeast gro inh, ABCB1 block)
COc1ccc(/C=C/c2nnc(NC(=O)COc3ccc(C)cc3)s2)cc1	none
CCN(CC)c1ccc(NC(=O)Nc2ccccc2C(F)(F)F)cc1	WT yeast gro inh 63
COc1ccc(C2SCC(=O)N2CC23CC4CC(CC(C4)C2)C3)cc1 (configuration not stated)	WT yeast gro inh 76
Cn1nnnc1SCC(=O)N1CCCc2ccccc21	none
COc1ccccc1S(=O)(=O)Cc1ccc(C(=O)NCCCN2CCN(c3ccc(F)cc3)CC2)o1	MEKK2wt PB1 HTS 140 (no result: ABCG2 inh, WT yeast gro inh, ABCB1 block)
CCOc1ccc(NS(=O)(=O)c2cnc(Cl)c(Cl)c2)cc1	WT yeast gro inh 71.0
Cc1cccc(N2CCN(C(=O)c3cc4n(n3)C(C(F)(F)F)CC(c3ccco3)N4)CC2)c1C (configuration not stated)	WT yeast gro inh 60.8
Cc1ccc(C)c(NC(=S)N(Cc2ccco2)C(C)c2cccs2)c1 (configuration not stated)	WT yeast gro inh 69.1
CCOc1ccc(-c2ccc(SC)nn2)cc1	WT yeast gro inh 68
COC(=O)[C@@H]1[C@@H](C#N)C2(c3ccccc3-c3ccccc32)N(c2ccc(Cl)cc2)N1C#N	WT yeast gro inh 74
Cc1ccc(CSc2nc3c(c(SCC(=O)O)n2)CCCC3)cc1	none
O=C(N/N=C/c1cccc(F)c1)c1cc(-c2ccco2)nc2ccccc12	WT yeast gro inh 60
CC(=O)Nc1ccc(C(=O)CSc2cc(C)c3cccc(C)c3n2)cc1	none
Cc1ccc(-c2nc(-c3ccncc3)no2)cc1	none (no result: ABCG2 inh, WT yeast gro inh, ABCB1 block)
CC(=O)Oc1ccc(/C=C2/SC(=S)N(Cc3ccccc3)C2=O)cc1	none (no result: ABCG2 inh, WT yeast gro inh, ABCB1 block)
Cc1cc2nnc(SCCCCN3C(=O)c4ccccc4C3=O)n2c2ccccc12	none
COC(=O)C1=C(CS(=O)(=O)c2ccccc2)NC(=O)NC1c1ccc(OC)c(OC)c1 (configuration not stated)	none (no result: ABCG2 inh, WT yeast gro inh, ABCB1 block)
Cc1ccc2nc(-c3ccccc3)c(-c3ccccc3)nc2c1	WT yeast gro inh 65
O=C(CSCC(=O)N1CCCCC1)Nc1nc(-c2ccccc2)c(-c2ccccc2)s1	WT yeast gro inh 60
Cc1ccc(C)c(N2CCN(C(=O)c3csc4ccccc34)CC2)c1	WT yeast gro inh 74
COCCN=c1scc(-c2cc(OC)ccc2OC)n1/N=C/c1c[nH]c2ccccc12	WT yeast gro inh 58

Screening data as filed in PubChem.
